Screening data from PubChem BioAssay.
MDM2 E3 inh: Mdm2 E3 ligase (human) inhibition; Q00987; cell-based MDM2 ubiquitination luciferase reporter, 2 h; 0 = plate control, 100 = twice control, blank-subtracted; signal enhancement, % at 5 µM; 210,000 tested, 0.11% active;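 active means signal enhancement of 30% or more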;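 further: luminescence tracks abundance of the self-degrading MDM2-luciferase fusion protein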
Target sequence (Q00987 whole entry, looked up, the tested form may be a part): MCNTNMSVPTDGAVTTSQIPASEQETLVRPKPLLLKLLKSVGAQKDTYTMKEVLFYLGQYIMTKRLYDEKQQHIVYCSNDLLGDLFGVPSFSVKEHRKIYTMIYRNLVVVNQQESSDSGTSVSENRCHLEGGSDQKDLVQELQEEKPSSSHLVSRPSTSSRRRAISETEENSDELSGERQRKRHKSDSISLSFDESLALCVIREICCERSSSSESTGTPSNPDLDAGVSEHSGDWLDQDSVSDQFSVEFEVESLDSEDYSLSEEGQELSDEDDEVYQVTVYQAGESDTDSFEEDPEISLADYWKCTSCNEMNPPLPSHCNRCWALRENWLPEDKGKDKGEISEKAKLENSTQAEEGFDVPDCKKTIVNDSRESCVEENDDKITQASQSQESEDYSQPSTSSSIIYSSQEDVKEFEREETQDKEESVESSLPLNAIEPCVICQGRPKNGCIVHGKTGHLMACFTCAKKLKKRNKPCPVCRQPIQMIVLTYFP
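test system = mammalian cells stably expressing self-ubiquitinating, self-degrading MDM2 E3–luciferase fusion | quantity = 2000 cells/well | incubation = cell settling 4 h, compound treatment 2 h, both 37 °C | signal = luminescence with SteadyLite reagent, 15 min at room temperature | evaluation = % enhancement relative to plate controls after blank subtraction | benchmarks = plate controls and plate blanks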
L929 necroptosis: blocks zVAD induced death of L929 cells. L929 zVAD necroptosis rescue, ATP luminescence, 24 h; with zVAD 60 µM. viability rescue, % at 10 µM. 220,000 tested, 0.38% active. AID 1377;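 active means activation, scaled between plate controls, above about 75%, limit read from the data; inactive means activation under that limit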;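 further: 0% = zVAD with DMSO and 100% = DMSO alone without zVAD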
Dynein cargo inh: dynein cargo transport inhibition. 3617.4 mouse cells, GR-EGFP nuclear translocation imaging; test concentration mostly 20 µM; stimulated with dexamethasone, 1 µM; hits give low values. z-score, hits read low. 220,000 tested, 0.47% active. AID 1381;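 active means plate z-score of nuclear minus cytoplasmic receptor signal below a set negative limit, without overly bright fluorescence or cell loss, cut at about -3.5 in these data, passing the limit was not always enough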;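 further: z-score of nuclear minus cytoplasmic ring GR-EGFP intensity difference per well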
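Also added – dexamethasone, 1.0 µM final · Buffer or medium – tet-free, stripped-serum medium · Schedule – induction 48 h, compound 1 h, agonist 30 min · Detection – formaldehyde fixation, Hoechst nuclear stain, 10x automated fluorescence imaging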
Autophagy mod: autophagy modulation, high-content screen; MEF GFP-LC3 puncta imaging; test concentration mostly 10 µM; AID 463193; calls only at 10 µM (by protocol); 190,000 tested, 0.98% active;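 active means percentage of spot-positive cells more than 3 SD above its plate mean, without a fluorescence outlier flag or 80% toxicity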;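 further: spot-positive cell cutoff set from DMSO-treated cells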
TNF death inh: TNF-alpha cell death inhibition in Jurkat FADD-/- cells; Jurkat FADD-/- TNF necroptosis rescue, ATP luminescence, 24 h; 0 = TNF only, 100 = no-TNF cells; activation (protection from cell death), % at 10 µM; 220,000 tested, 0.068% active; AID 463075;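 active means activation, meaning protection from cell death, of at least 50% relative to plate controls; inactive means activation below 50%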;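 further: necroptosis triggered by 40 ng/mL TNF-alpha added together with compound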
zVAD death conf: confirmed blocker of zVAD induced death in L929 cells; shares compounds with L929 necroptosis; L929 zVAD-induced necroptosis rescue, ATP luminescence, 24 h; AID 463117; 760 tested, 16% active; activation (protection from necroptosis), % at 10 µM;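 active means mean protection from necroptosis of at least 50% over duplicate tests; inactive means mean protection below 50%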;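 further: 0% = cells with zVAD alone and 100% = vehicle cells without zVAD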
Dynein inh conf: dynein cargo transport inhibition, confirmation | calls only at 20 µM | 3617.4 GR-EGFP nuclear translocation imaging, dexamethasone-induced | shares compounds with Dynein cargo inh | 1,000 tested, 69% active;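 active means inhibition of receptor movement into the nucleus at or above a set limit in both runs, with normal cell brightness and cell count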;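 further: dexamethasone at 1 µM final in well for 30 min; nuclear minus cytoplasmic GR-EGFP mean intensity difference in channel 2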
Numbers without * were called inactive. Hits are enriched below; roughly 1.8% of the tested compounds scored in any of these assays.

Results for COc1cc(/C=N/NC(=O)c2sc(N)c(C#N)c2C)cc(Br)c1O ?
MDM2 E3 inh: -12; L929 necroptosis: 99*; Dynein cargo inh: -0.093; Autophagy mod: inactive; TNF death inh: 5; zVAD death conf: 39

How did CCCCS(=O)(=O)/C=C\C1C2C=CC(C2)C1S(=O)(=O)CCCC (stereo unspecified) do in these assays?
MDM2 E3 inh: -11; L929 necroptosis: 0; Dynein cargo inh: 0.41; Autophagy mod: inactive; TNF death inh: -3

What do the screens show for `COc1ccc(NC(=O)c2ccc(S(=O)(=O)C(F)F)cc2)c(OC)c1`?
MDM2 E3 inh: -1; L929 necroptosis: 77*; Dynein cargo inh: 0.088; Autophagy mod: inactive; TNF death inh: 0; zVAD death conf: 1

What do the screens show for `O=C(OCn1ncc(Br)c(Br)c1=O)c1ccc(F)cc1`?
MDM2 E3 inh: 16; L929 necroptosis: 113*; Dynein cargo inh: -5.1*; Autophagy mod: inactive; TNF death inh: -24; zVAD death conf: 136*; Dynein inh conf: active

What do the screens show for `O=C(Nc1ccc(-c2csc(Nc3cccc(C(F)(F)F)c3)n2)cc1)c1ccccc1`?
MDM2 E3 inh: 15; L929 necroptosis: 83*; Dynein cargo inh: 0.65; TNF death inh: 8; zVAD death conf: 38

How did c1ccc(C2CC(c3cccs3)=NN2c2ccccc2)cc1 (stereo unspecified) do in these assays?
MDM2 E3 inh: -18; L929 necroptosis: 1; Dynein cargo inh: -0.75; TNF death inh: 0

What do the screens show for `Cc1cc(C(=O)OCC(=O)N2CCN(C(=O)c3ccco3)CC2)c(C)n1-c1ccc(F)cc1`?
MDM2 E3 inh: -16; L929 necroptosis: 87*; Dynein cargo inh: -0.046; Autophagy mod: inactive; TNF death inh: -2; zVAD death conf: 35

How did Cc1ccc(S(=O)(=O)/N=S(\C)CC2CC2(Cl)Cl)cc1 (stereo unspecified) do in these assays?
MDM2 E3 inh: -4; L929 necroptosis: 0; Dynein cargo inh: -0.5; Autophagy mod: inactive; TNF death inh: 0

Results for COc1ccc(NC(=O)Nc2ccc(Cc3ccncc3)cc2)cc1OC ?
MDM2 E3 inh: -8; L929 necroptosis: 82*; Dynein cargo inh: -0.63; Autophagy mod: inactive; TNF death inh: 0; zVAD death conf: 37

Results for Cc1ccc(NC(=S)N(CCCN2CCCC2)Cc2cccn2Cc2ccc(Cl)cc2)cc1C ?
MDM2 E3 inh: -9; L929 necroptosis: -1; Dynein cargo inh: -1.2; Autophagy mod: inactive; TNF death inh: -1

How did Nn1cnn(Cc2ccccc2)c1=S do in these assays?
MDM2 E3 inh: -4; L929 necroptosis: 88*; Dynein cargo inh: 0.11; Autophagy mod: inactive; TNF death inh: 6; zVAD death conf: 32

Results for COc1ccc(OC)c(C2=NOC(C(=O)NCc3cccs3)C2)c1 (stereo unspecified) ?
MDM2 E3 inh: -9; L929 necroptosis: 2; Dynein cargo inh: 0.75; Autophagy mod: inactive; TNF death inh: -4

What do the screens show for `OCCCN=c1cc(-c2ccccc2)oc2ccc(Cl)cc12`?
MDM2 E3 inh: -24; L929 necroptosis: 1; Dynein cargo inh: -0.57; Autophagy mod: inactive; TNF death inh: -2

What do the screens show for `O=C(CN(c1ccccn1)S(=O)(=O)c1ccccc1)N/N=C/c1cccc([N+](=O)[O-])c1`?
MDM2 E3 inh: 3; L929 necroptosis: -1; Dynein cargo inh: 2.9; Autophagy mod: inactive; TNF death inh: 2

Results for O=C(NCCSC1CCCCC1)c1ccccc1 ?
MDM2 E3 inh: -8; L929 necroptosis: 3; Dynein cargo inh: -0.81; Autophagy mod: inactive; TNF death inh: 1

Results for CN(C)S(=O)(=O)c1cccc(NC(=O)CCSc2ccc(Cl)cc2)c1 ?
MDM2 E3 inh: 2; L929 necroptosis: 77*; Dynein cargo inh: -0.11; Autophagy mod: inactive; TNF death inh: -3; zVAD death conf: 42

Results for COCCNC(=O)CN(C(=O)CCC(=O)Nc1ccccn1)c1ccccc1F ?
MDM2 E3 inh: -1; L929 necroptosis: 1; Dynein cargo inh: -0.65; Autophagy mod: inactive; TNF death inh: 2
